Screens as filed in PubChem.
HCT116 bCat-KO: primary screen for growth suppressors in beta-catenin knockout HCT116 cells (colon tumor, human); 140,000 tested, 1.5% active; AID 818, 2007; viability, % at 10 µM; HCT116 beta-catenin knockout viability, CellTiter-Glo, 60 h; stronger effect = lower value;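 active means viability at or under a set limit, the compound median less 4 SD, cut at about 6% in these data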;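 further: 0% = Hyamine 1622 control at 20 µM and 100% = untreated cell control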
Lung fibro prol: antiproliferative effect on LL 47 fibroblasts – human, LL 47 cells, CellTiter-Glo luminescence, primary screen; viability, % at 10 µM; 85,000 tested, 1.1% active; LL 47 human lung fibroblast viability, ATP luminescence; stronger effect = lower value;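 active means viability at or below 50% in the single dose screen; inactive means viability above 50%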;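 further: compound exposure lasted 72 h before the ATP readout; 100% = median luminescence of untreated cell-only wells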
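Material: Human LL 47 lung fibroblast cells | Input: 1,150 cells/well | Buffer or medium: IMEM plus 15% FBS | Compound dosing: 0.1% DMSO in all compound wells | Times: Overnight cell rest, 72 h compound treatment at 37 °C | Signal: CellTiter-Glo luminescence measuring cellular ATP | Measure: % viability versus median cells-only luminescence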
H69AR inhibit: proliferation blockers of H69AR lung cancer cells, primary screen, cell-based, human, 86K library. AID 598, 2007. H69AR lung tumor viability, ATP luminescence, 72 h; stronger effect = lower value. 85,000 tested, 6% active. viability, % at 10 µM;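 active means viability at or below 40%; inactive means viability above 40%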;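 further: multidrug resistant small cell line overexpressing MRP-1 efflux transporter; 100% = mean luminescence of untreated control wells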
HUVEC inhibit: inhibitors of HUVEC proliferation, primary screen, cell-based, 384-well | AID 648, 2007 | viability, % at 10 µM (by protocol) | CellTiter-Glo luminescence, 72 h; stronger effect = lower value | 86,000 tested, 1.1% active;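 active means viability at or below 30%; inactive means viability above 30%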;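 further: 100% = median luminescence of DMSO-only cell control wells on each plate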
HCT116 PTEN-null: growth suppression of PTEN-null HCT116, primary screen, cell-based, CellTiter-Glo; AID 827, 2007; HCT116 PTEN-null viability, 60 h; stronger effect = lower value; 140,000 tested, 1.2% active; viability, % at 10 µM;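 active means viability at or below a set limit, 4 SD under the median of all tested compounds, cut at about 3.7% in these data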;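 further: PTEN knockout HCT116 line with beta catenin targeted HCT116 as companion control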
* marks the source's active call; other numbers are inactive results. Only a selection was taken, and hits are over-represented in it overall.

Results for COc1ccc(N(CC(=O)Nc2cc(C)ccc2OC)S(=O)(=O)c2c(C)noc2C)cc1 ?
HCT116 bCat-KO: 31; Lung fibro prol: 82; H69AR inhibit: 13*; HUVEC inhibit: 59; HCT116 PTEN-null: 34

Results for CCC(C(=O)O/N=C(\N)c1ccccc1)c1ccccc1 (centres undefined) ?
HCT116 bCat-KO: 85; Lung fibro prol: 74; H69AR inhibit: 1.2*; HUVEC inhibit: 75; HCT116 PTEN-null: 93

How did CC1=C(C(=O)OCc2ccc3c(c2)OCO3)C(c2ccccc2)NC(=O)N1 (centres undefined) do in these assays?
HCT116 bCat-KO: 24; Lung fibro prol: 82; H69AR inhibit: 23*; HUVEC inhibit: 26*; HCT116 PTEN-null: 23

How did COC(=O)Cn1c(=NC(=O)c2ccc(Cl)s2)sc2cc(F)ccc21 do in these assays?
HCT116 bCat-KO: 61; HCT116 PTEN-null: 58

What do the screens show for `CC(C)(C)NC(=O)CSC(=Nc1cccc(F)c1)NC#N`?
HCT116 bCat-KO: 90; Lung fibro prol: 99; H69AR inhibit: 96; HUVEC inhibit: 100; HCT116 PTEN-null: 91

Results for CC(=O)NS(=O)(=O)c1ccc(NC(=O)CN2C(=O)C3C4C=CC(C4)C3C2=O)cc1 (centres undefined) ?
HCT116 bCat-KO: 91; HCT116 PTEN-null: 98

What do the screens show for `COc1cc2nc(C3CC3)n(NC(=O)c3ccc(Cl)cc3)c(=O)c2cc1OC`?
HCT116 bCat-KO: 55; Lung fibro prol: 91; H69AR inhibit: 24*; HUVEC inhibit: 68; HCT116 PTEN-null: 59

How did Cc1ncsc1C(=O)N1N=C2/C(=C/c3ccccc3)CCCC2C1c1ccccc1 (centres undefined) do in these assays?
HCT116 bCat-KO: 44; HCT116 PTEN-null: 39

How did Cc1cc(C(=O)N2CCN(c3ccccc3)CC2)c(C)o1 do in these assays?
HCT116 bCat-KO: 99; Lung fibro prol: 108; H69AR inhibit: 83; HUVEC inhibit: 99; HCT116 PTEN-null: 81

How did CO/N=C\C(=N\Nc1ccc(OC)cc1)C(=O)c1ccccc1 do in these assays?
HCT116 bCat-KO: 65; Lung fibro prol: 86; H69AR inhibit: 28*; HUVEC inhibit: 65; HCT116 PTEN-null: 69

What do the screens show for `CCOC(=O)c1oc2ccc(S(=O)(=O)n3nc(-c4ccc(OC)cc4)cc3N)cc2c1C`?
HCT116 bCat-KO: 21; Lung fibro prol: 79; H69AR inhibit: 27*; HUVEC inhibit: 74; HCT116 PTEN-null: 26

How did COc1ccccc1C1(CC(=O)Nc2nccs2)CCOC(C(C)C)C1 (centres undefined) do in these assays?
HCT116 bCat-KO: 70; HCT116 PTEN-null: 69

How did Cc1oc(-c2ccccc2F)nc1CN1CCC(C(=O)NCCC2=CCCCC2)CC1 do in these assays?
HCT116 bCat-KO: 10; Lung fibro prol: 90; H69AR inhibit: 81; HUVEC inhibit: 20*; HCT116 PTEN-null: 19

Results for Cc1cc(=O)[nH]c(N/N=C/c2ccc(Br)s2)n1 ?
HCT116 bCat-KO: 87; HCT116 PTEN-null: 92

How did Clc1ccc(CSc2nnc(-c3cccnc3)o2)cc1 do in these assays?
HCT116 bCat-KO: 108; Lung fibro prol: 98; H69AR inhibit: 96; HUVEC inhibit: 89; HCT116 PTEN-null: 101

How did O=c1[nH][nH]c(-c2ccccc2O)c1C(C[N+](=O)[O-])c1ccccc1 (centres undefined) do in these assays?
HCT116 bCat-KO: 5.7*; HCT116 PTEN-null: 4

Results for Cc1nnc(SCC(=O)Nc2sc3c(c2C(=O)c2ccccc2)CCCC3)s1 ?
HCT116 bCat-KO: 78; HCT116 PTEN-null: 71

How did COc1ccc(-c2nnc(Nc3nc4c(OC)cccc4s3)o2)cc1 do in these assays?
HCT116 bCat-KO: 7; Lung fibro prol: 92; H69AR inhibit: 62; HUVEC inhibit: 2.9*; HCT116 PTEN-null: 8

How did COCCNC(=O)/C(C#N)=C/c1c(N2CC(C)OC(C)C2)nc2ccccn2c1=O (centres undefined) do in these assays?
HCT116 bCat-KO: 92; HCT116 PTEN-null: 93

What do the screens show for `CC1CN(c2nc(-c3ccc(Br)cc3)nnc2-c2ccccc2)CC(C)N1` (centres undefined)?
HCT116 bCat-KO: 0.9*; HCT116 PTEN-null: 1.0*
